Assay results published in paper PMC2731475 (Journal of the American Chemical Society, 2009).
Read-outs that look alike come from different tables or passages of the source. Values belong to the molecule of their own block, whether it stands above or below them.

Experiments:
mice = details: cited from earlier work
5′CUG/3′GUC = details: studies on 5′UTR of thymidylate synthetase mRNA; cited from earlier work
DNA1 = assay: Fluorescence binding assay, DNA1; details: for Kd: DNA1, DNA hairpin with 5′AATT/3′TTAA
Outline: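 The DNA hairpin was titrated into 1 μM test compound in 8 mM sodium phosphate pH 7.0, 185 mM NaCl, 1 mM EDTA. After 5 min incubation, fluorescence was read at ex 360/40 and em 460/40. Fraction bound/[nucleic acid] was plotted against fraction bound to obtain binding constants.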

RNA7 = assay: Fluorescence binding assay, RNA7
Outline: (§1)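 RNA hairpins were annealed in 8 mM sodium phosphate pH 7.0, 185 mM NaCl, 1 mM EDTA at 60 °C for 1 min and slowly cooled. They were titrated into 1 μM test compound in the same buffer and read after 5 min as fluorescence (ex 360/40, em 460/40). Plots were fraction bound/[RNA] versus fraction bound, fitted to a large-ligand lattice-binding equation giving the microscopic dissociation constant.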

r(CUG)109 [1] = assay: Fluorescence binding assay, r
Outline: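 r(CUG)109, transcribed from BamHI-linearised plasmid and gel-purified, was annealed at 60 °C for 1 min in pH 7.0 phosphate/185 mM NaCl/EDTA buffer. It was titrated into test compound (1 μM; 5 μM for one monomeric ligand) and fluorescence read after 5 min. Data were fitted to a lattice-binding equation with N repeat units. Selectivity = Kd(herring sperm DNA)/Kd(r(CUG)109).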

r(CUG)109-MBNL1 complex = assay: r; format: biochemical
RNA10 = assay: Fluorescence binding assay, RNA10
RNA8 = assay: Fluorescence binding assay, RNA8
Outline: as §1

RNA9 = assay: Fluorescence binding assay, RNA9
Outline: as §1

herring sperm DNA = assay: Fluorescence binding assay, herring sperm DNA
Outline: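 Herring sperm DNA was annealed at 90 °C for 3 min in 8 mM sodium phosphate pH 7.0, 185 mM NaCl, 1 mM EDTA and slowly cooled. It was titrated into 1 μM test compound, and fluorescence (ex 360/40, em 460/40) was read after 5 min. Fraction bound/[DNA] versus fraction bound was fitted to a straight line for Kd.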

RNA2 = assay: Fluorescence binding assay, RNA2; details: RNA2, single 5′CUG/3′GUC (DM1) motif
Outline: as §1

RNA5 = assay: Fluorescence binding assay, RNA5
Outline: as §1

RNA3 = assay: Fluorescence binding assay, RNA3
Outline: as §1

RNA12-MBNL1 complex = assay: MBNL1-RNA12; format: biochemical
RNA4 = assay: Fluorescence binding assay, RNA4
Outline: as §1

RNA11-MBNL1 complex = assay: MBNL1-RNA11; format: biochemical
RNA6 = assay: Fluorescence binding assay, RNA6
Outline: as §1

RNA1 = assay: Fluorescence binding assay, RNA1
Outline: as §1

[2] = test system: RNAs containing a 1×1 nucleotide CC internal loop; details: cited from earlier work
RNA12 [3] = assay: Binding of MBNL1 to RNA12; details: MBNL1, RNA12 versus RNA11
RNA16 [4] = assay: Binding of MBNL1 to RNA16; details: MBNL1, RNA16 versus RNA11
RNA13 [5] = details: MBNL1 binding to RNA13, gel retardation; cited from earlier work
RNA13 [6] = assay: Binding of MBNL1 to RNA13; details: MBNL1, RNA13 versus RNA11
r(CUG)109 [7] = details: MBNL1 binding to r(CUG)109; cited from earlier work
RNA17 = assay: Binding of MBNL1 to RNA17
RNA14 [8] = assay: Binding of MBNL1 to RNA14
RNA14 [9] = details: MBNL1 binding to RNA14, gel retardation; cited from earlier work
RNA15 = details: MBNL1 binding to RNA15, gel retardation; cited from earlier work
RNA16 [10] = details: MBNL1 binding to RNA16, gel retardation; cited from earlier work
RNA12 [11] = details: MBNL1 binding to RNA12, gel retardation; cited from earlier work
RNA11 = details: MBNL1 binding to RNA11, gel retardation; cited from earlier work

Molecule: CN1CCN(c2ccc3[nH]c(-c4ccc5[nH]c(-c6ccc(O)cc6)nc5c4)nc3c2)CC1 [Compound 1, Hoechst 33258]
- tolerability and toxicity in mice (mice): well tolerated by and non-toxic to mice
- affinity for 5′CUG/3′GUC (5′CUG/3′GUC): nanomolar affinity
- Kd (DNA1): 280 nM

- Specificity to RNA2 (RNA7; RNA7 versus RNA2): ∼7.7
- specificity for r(CUG)109 versus herring sperm DNA (r(CUG)109 [1]): 0.7 fold
- Selectivity for r(CUG)109 over herring sperm DNA (r(CUG)109 [1]; Kd herring sperm DNA divided by Kd r(CUG)109): 0.73
- Kd (r(CUG)109 [1]; r(CUG)109 hairpin, 54 DM1 motifs): 150 ± 25 nM
- IC50 (r(CUG)109-MBNL1 complex; 0.65 pmoles r(CUG)109 immobilized, 3.7 μM bulk yeast tRNA, 32 pmoles MBNL1): 110000 ± 20000 nM
- inhibition of the MBNL1-r(CUG)109 interaction (r(CUG)109-MBNL1 complex; in the presence of bulk yeast tRNA): ≥ 95%
- Kd (RNA10; RNA10, 1×1 AA loop): 820 ± 160 nM
- Specificity to RNA2 (RNA10; RNA10 versus RNA2): 6.3
- Kd (RNA8; RNA8): 520 ± 18 nM
- Specificity to RNA2 (RNA8; RNA8 versus RNA2): 4.0
- Kd (RNA9; RNA9, 1×1 AA loop (SCA3 motif)): 450 ± 100 nM
- Specificity to RNA2 (RNA9; RNA9 versus RNA2): 3.5
- Kd (herring sperm DNA): 110 ± 19 nM
- Kd (RNA2): 130 ± 25 nM
- Kd (RNA5; RNA5, 1×1 UU loop with GU closing pairs): 810 ± 150 nM
- Specificity to RNA2 (RNA5; RNA5 versus RNA2): 6.2
- weaker binding than to RNA2 (RNA5; loop GC pairs (RNA2) changed to GU (RNA5)): ~6 fold
- binds RNA2 more tightly than RNA3 (RNA3; 5′CUG/3′GUC (RNA2) versus 5′CUC/3′GUG (RNA3)): > 8 fold
- Kd (RNA3; RNA3, 5′CUC/3′GUG): 1050 ± 212 nM
- Specificity to RNA2 (RNA3; RNA3 versus RNA2): 8.0
- IC50 (RNA12-MBNL1 complex; RNA 12, Condition A: 7.5 pmoles of MBNL1 per well): 48400 ± 9900 nM
- IC50 (RNA12-MBNL1 complex; RNA 12, Condition B: 2.0 pmoles of MBNL1 per well): 21100 ± 500 nM
- Kd (RNA4; RNA4, 1×1 UU loop with AU closing pairs): 370 ± 107 nM
- Specificity to RNA2 (RNA4; RNA4 versus RNA2): 2.8
- weaker binding than to RNA2 (RNA4; loop GC pairs (RNA2) changed to AU (RNA4)): Approximately 3 fold
- IC50 (RNA11-MBNL1 complex; RNA 11, Condition A: 7.5 pmoles of MBNL1 per well): 30200 ± 6800 nM
- IC50 (RNA11-MBNL1 complex; RNA 11, Condition B: 2.0 pmoles of MBNL1 per well): 38100 ± 6900 nM
- Kd (DNA1): 250 ± 63 nM
- Specificity to RNA2 (DNA1; DNA1 versus RNA2): 1.9
- specific for RNA2 over DNA1 (DNA1; RNA2 over DNA1): ~2 fold
- Specificity to RNA2 (RNA6; RNA6 versus RNA2): 2.2
- Kd (RNA1; RNA1, fully paired hairpin cassette): 1700 ± 70 nM
- Specificity to RNA2 (RNA1; RNA1 versus RNA2): 13.1
- binds RNA2 more tightly than RNA1 (RNA1; RNA2 over RNA1): 13 fold
Molecule: CN1CCN(c2ccc3nc(-c4ccc5nc(-c6cccc(OCCCC(=O)NCCCN=[N+]=[N-])c6)[nH]c5c4)[nH]c3c2)CC1 [Compound 2, meta-(N-(3-azidopropyl)-4-oxybutanamide)-Hoechst]
- Kd (RNA7; RNA7, 1×1 CC loop): ~1000 nM
- Kd (RNA6; RNA6, 1×1 CC loop): 290 ± 50 nM

Molecule: N=C(N)c1ccc(-c2cc3ccc(C(=N)N)cc3[nH]2)cc1 [DAPI, 2-(4-amidinophenyl)-1H-indole-6-carboxamidine]
- affinity for RNAs containing a 1×1 nucleotide CC internal loop [2]: nanomolar affinities

Molecule: Cn1cc(NC(=O)c2cc(NC(=O)c3cc(NC=O)cn3C)cn2C)cc1C(=O)NCCC(=N)N [distamycin]
- affinity for RNAs containing a 1×1 nucleotide CC internal loop [2]: nanomolar affinities

- Specificity to DM1 RNA11 (RNA12 [3]): 2.5
- weaker than the DM1-MBNL1 complex (RNA12 [3]): 2.5 fold
- Specificity to DM1 RNA11 (RNA16 [4]): 3.7
- Specificity to DM1 RNA11 (RNA13 [6]): 0.8
- Specificity to DM1 RNA11 (RNA17; MBNL1, RNA17 versus RNA11): >4
- Kd (RNA17; MBNL1 binding to fully paired RNA17): > 1000 nM
- higher affinity than the DM1-MBNL1 complex (RNA14 [8]; MBNL1, DM2 RNA14): 2 fold
- Specificity to DM1 RNA11 (RNA14 [8]; MBNL1, RNA14 versus RNA11): 0.5
B1: MBNL1: Muscleblind-like 1 protein, alternative splicing regulator that binds expanded rCUG repeats (protein, UniProt Q9NR56 1-388, looked up)
Muscleblind-like protein 1: MAVSVTPIRDTKWLTLEVCREFQRGTCSRPDTECKFAHPSKSCQVENGRVIACFDSLKGRCSRENCKYLHPPPHLKTQLEINGRNNLIQQKNMAMLAQQMQLANAMMPGAPLQPVPMFSVAPSLATNASAAAFNPYLGPVSPSLVPAEILPTAPMLVTGNPGVPVPAAAAAAAQKLMRTDRLEVCREYQRGNCNRGENDCRFAHPADSTMIDTNDNTVTVCMDYIKGRCSREKCKYFHPPAHLQAKIKAAQYQVNQAAAAQAAATAAAMTQSAVKSLKRPLEATFDLGIPQAVLPPLPKRPALEKTNGATAVFNTGIFQYQQALANMQLQQHTAFLPPVPMVHGATPATVSAATTSATSVPFAATATANQIPIISAEHLTSHKYVTQM
- Kd (RNA13 [5]): 200 ± 30 nM
- Kd (r(CUG)109 [7]): 300 ± 93 nM
- Kd (RNA14 [9]): 120 ± 40 nM
- Kd (RNA15): > 2500 nM
- Kd (RNA16 [10]): 920 ± 150 nM
- Kd (RNA12 [11]): 630 ± 70 nM
- Kd (RNA11): 250 ± 10 nM
